Measurements as given in ChEMBL document CHEMBL4433216, “Discovery of Stereospecific PARP-1 Inhibitor Isoindolinone NMS-P515” (ACS Med Chem Lett, 2019).

Tests used:
[1] = biological target: Poly [ADP-ribose] polymerase 1 (Homo sapiens, UniProt P09874); experiment: Inhibition of PARP1 in human HeLa cells assessed as reduction in H2O2-induced PAR formation incubated for 30 mins followed by H2O2 addition for 15 mins by immunocytochemistry analysis; assay type: cell-based
CAPAN-1 = experiment: Antitumor activity against human Capan1 cells xenografted in Balb athymic Nu/Nu mouse assessed as maximal tumor growth inhibition at 62.5 mg/kg, iv qd for 5 days; assay type: functional; conditions: CAPAN-1, iv, 120 h, read-out: TGI
Procedure, shortened: (§1)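 Capan-1 pancreatic xenograft. Temozolomide was given alone at 62.5 mg/kg iv once daily for 5 days. Maximal tumor growth inhibition and maximum body weight loss were recorded.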

[2] = Toxicity in human Capan1 cells xenografted Balb athymic Nu/Nu mouse assessed as maximum weight loss at 62.5 mg/kg, iv qd for 5 days; assay type: organism-based; conditions: in vivo, 120 h; procedure, shortened: as §1

Chain of Poly [ADP-ribose] polymerase 1 (P09874 whole entry): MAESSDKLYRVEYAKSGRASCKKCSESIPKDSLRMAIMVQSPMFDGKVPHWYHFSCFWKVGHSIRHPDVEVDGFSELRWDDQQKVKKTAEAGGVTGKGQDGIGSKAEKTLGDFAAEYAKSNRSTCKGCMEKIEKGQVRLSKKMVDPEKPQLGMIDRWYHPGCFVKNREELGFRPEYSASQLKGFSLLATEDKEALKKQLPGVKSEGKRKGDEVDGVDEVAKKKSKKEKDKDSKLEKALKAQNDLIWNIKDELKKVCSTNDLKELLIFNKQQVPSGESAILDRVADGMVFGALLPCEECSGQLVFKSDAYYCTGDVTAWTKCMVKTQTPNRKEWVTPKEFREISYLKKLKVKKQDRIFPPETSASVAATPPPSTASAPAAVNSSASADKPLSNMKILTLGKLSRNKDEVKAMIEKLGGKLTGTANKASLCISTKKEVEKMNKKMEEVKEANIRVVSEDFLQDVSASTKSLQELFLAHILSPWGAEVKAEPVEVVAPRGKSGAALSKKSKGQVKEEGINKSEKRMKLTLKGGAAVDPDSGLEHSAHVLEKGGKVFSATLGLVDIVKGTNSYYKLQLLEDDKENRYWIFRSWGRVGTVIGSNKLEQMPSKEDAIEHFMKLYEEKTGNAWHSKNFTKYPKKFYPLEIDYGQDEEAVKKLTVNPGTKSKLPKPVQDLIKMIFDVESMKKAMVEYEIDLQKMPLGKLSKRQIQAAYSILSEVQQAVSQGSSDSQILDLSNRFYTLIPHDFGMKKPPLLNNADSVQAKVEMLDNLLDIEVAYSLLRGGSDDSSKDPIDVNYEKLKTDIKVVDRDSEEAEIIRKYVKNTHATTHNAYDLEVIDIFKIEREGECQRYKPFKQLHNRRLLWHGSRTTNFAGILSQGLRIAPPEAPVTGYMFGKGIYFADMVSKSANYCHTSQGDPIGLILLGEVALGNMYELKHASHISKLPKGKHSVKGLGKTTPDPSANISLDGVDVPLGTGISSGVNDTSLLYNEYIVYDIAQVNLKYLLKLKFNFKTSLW

IC50 [1] [nM]	SMILES	inhibition in vivo at 62.5 mg/kg (CAPAN-1) [%]	Activity [2] [%]
640	CC1c2cc(F)cc(C(N)=O)c2C(=O)N1C1CCN(C2CCCCC2)CC1 (racemic)	–	–
–	Cn1nnc2c(C(N)=O)ncn2c1=O [TEMOZOLOMIDE]	46	8
